In the library only some 3.5% were active in any assay of this set; here they are far more common.
MrgX1 agonist: agonists of human MrgX1 receptor | Q96LB2 | MrgX1-HEK293 cells, Fluo-4 calcium fluorescence, agonist mode; hits give high values | B-score at 10 µM | 310,000 tested, 0.44% active | AID 588627;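 active = calcium response B-score plate-corrected fluorescence ratio at least 3 library SD, with starting fluorescence B-score inside 5 SD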
Target sequence (Q96LB2 whole entry, looked up): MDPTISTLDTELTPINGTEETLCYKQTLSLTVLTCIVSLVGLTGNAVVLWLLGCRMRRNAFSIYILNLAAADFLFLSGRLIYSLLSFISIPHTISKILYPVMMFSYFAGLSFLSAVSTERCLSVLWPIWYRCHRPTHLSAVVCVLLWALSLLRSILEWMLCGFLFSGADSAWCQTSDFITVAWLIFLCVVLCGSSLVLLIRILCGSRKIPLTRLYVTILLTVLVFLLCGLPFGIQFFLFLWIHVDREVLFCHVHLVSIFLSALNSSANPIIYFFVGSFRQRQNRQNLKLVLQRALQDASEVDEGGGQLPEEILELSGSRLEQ
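Test system: HEK293 cells stably expressing human MrgX1 receptor; amount: 15,000 cells per well; doses: compound delivered in addition one of three; times: overnight plating before 1 h dye loading; detection: Fluo-4 NW calcium-flux fluorescence, kinetic read; read-out basis: B-scored fluorescence response ratio; controls: positive and negative controls per plate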
RGS4 act: potentiators or activators of RGS4; HEK293 M3R/inducible RGS4, carbachol calcium flux Fluo4; hits give low values; B-score at 10 µM; 310,000 tested, 0.92% active;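 active = B-score of the integrated calcium signal more than 4 SD below the library mean, with starting fluorescence not abnormally high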;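 note: negative B-score means reduced calcium response which marks RGS4 activation or potentiation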
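Reagent: ECmax carbachol challenge; Test system: M3R-expressing HEK293 line, RGS4 induced by doxycycline; Schedule: overnight RGS4 induction, 30 min dye load 37 °C, 20 min compound RT; Detection: calcium dye Fluo4 fluorescence; Read-out: Agonist-evoked peak-minus-minimum fluorescence over baseline, integrated ratio, B score.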
RGS4 block: human RGS4 inhibition. P49798. HEK293 M3R/RGS4 inducible, Fluo-4 calcium flux; hits give high values; triggered by carbachol at its EC20. B-score at 10 µM. 310,000 tested, 0.45% active. AID 463165;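 active = B-score, a plate-corrected calcium signal, over three deviations above library mean, with baseline fluorescence within five deviations of library mean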;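 note: RGS4 expression induced by doxycycline in cells with stable M3 receptor; B-score is computed from the integrated fluorescence ratio over baseline after carbachol; higher B-score means a larger calcium signal and so more RGS4 inhibition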
Target sequence (P49798 whole entry, looked up): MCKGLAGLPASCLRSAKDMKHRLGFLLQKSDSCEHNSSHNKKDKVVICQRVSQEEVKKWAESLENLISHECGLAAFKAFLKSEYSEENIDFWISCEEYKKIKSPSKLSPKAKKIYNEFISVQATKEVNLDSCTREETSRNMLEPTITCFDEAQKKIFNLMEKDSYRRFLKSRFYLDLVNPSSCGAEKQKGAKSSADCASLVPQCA
MrgX1 antag: antagonists of human MrgX1 receptor; Q96LB2; MRGX1-HEK293 calcium flux, Fluo-4, BAM8-22 antagonism; hits give low values; B-score at 10 µM; 310,000 tested, 1.3% active; AID 588676;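 active = calcium-response B-score plate-corrected more than 3 library SD below zero, starting fluorescence within 5 deviations, no agonist response on first addition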;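 note: peak minus trough fluorescence over baseline after final BAM8-22 challenge near maximal dose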
MrgX1 PAM: human MrgX1 positive allosteric modulation, primary screen; Q96LB2; AID 588675; B-score at 10 µM; MrgX1-HEK293, Fluo-4 calcium flux, FDSS; hits give high values; 310,000 tested, 0.63% active;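 active = plate-corrected calcium response at least 3 library SD above typical, normal starting fluorescence, not activating the receptor alone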;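 note: compound read alongside a low EC10 to EC30 dose of BAM8-22 agonist; peak minus trough fluorescence over baseline measured at the second addition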
RGS4 activ val: RGS4 activation, validation assay; shares compounds with RGS4 act; HEK293 M3R/RGS4 inducible, carbachol calcium flux Fluo4; AID 602282; inhibition, % at 10 µM; 1,100 tested, 89% active;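 active = inhibition above 3 SD of the buffer control wells, cut at about 41% in these data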;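 note: signal is the integrated peak-minus-minimum Fluo4 fluorescence over baseline ratio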
RGS4 act ctr: activity in cells without induced RGS4 expression | 1,100 tested, 82% active | HEK293 M3R non-induced RGS4, Fluo4 calcium flux; after carbachol challenge at its EC90 | shares compounds with RGS4 act | inhibition, % at 10 µM;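 active = inhibition exceeding 3 SD of buffer-only control wells, cut at about 26% in these data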;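 note: percent drop in integrated peak-minus-baseline over baseline Fluo4 ratio after carbachol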
Of the large screens only hits and unclear results are named; the others gave an inactive call (follow-up assays come after a bar, where shown).

CCNc1nc(NC(C)(C)C)nc(N2CCCCC2)n1	RGS4 act -7.9 | RGS4 activ val 94 | RGS4 act ctr 93
Cc1nn(Cc2ccc(C(=O)Nc3ccc(C(=O)OC(C)C)cc3)o2)c(C)c1Cl	RGS4 act -9.61 | RGS4 activ val 91.5 | RGS4 act ctr 79.3
S=c1[nH]nc(-c2ccco2)n1/N=C/c1ccc(Cl)cc1	none
O=C1C(NS(=O)(=O)c2cccs2)=C(N2CCN(Cc3ccccc3)CC2)C(=O)c2ccccc21	RGS4 act -8.1 | RGS4 activ val 63.0 | RGS4 act ctr inactive
Cc1ccc(C)c(N2CCN(C(=O)c3cc4c(C)nc5ccccc5c4o3)CC2)c1	RGS4 act -8.5 | RGS4 activ val 89 | RGS4 act ctr 68
OCCSc1nc(N2CCOCC2)nc(N2CCOCC2)n1	none
N#C/C(=C\c1cn(-c2ccccc2)nc1-c1cccnc1)c1nnc2n1CCCCC2	none
CSC1=NCCN1C(=O)COc1ccc2ccccc2c1	RGS4 act -9.5 | RGS4 activ val inactive | RGS4 act ctr inactive
CCOC(=O)C1=C(C)OC(N)=C(C#N)C1c1cc2c(cc1Br)OCO2 (stereo not given)	RGS4 act -8.7 | RGS4 activ val 90 | RGS4 act ctr 65
COc1ccccc1NC(=O)Nc1nc(CC(=O)N2CCN(c3ccc(F)cc3)CC2)cs1	RGS4 act -8.2 | RGS4 activ val 56 | RGS4 act ctr inactive
CC(=O)Nc1ccc(S(=O)(=O)NCc2ccc(C(=O)NCc3ccc(Cl)cc3)cc2)cc1	none
O=C(COc1ccccc1)N1c2ccccc2Sc2ccccc21	none
Cc1ccc(COc2ccc(CNCCCN3CCCCCC3=O)cc2)cc1	RGS4 act -12 | RGS4 activ val 93 | RGS4 act ctr 65
COc1ccc(CCN(C)C(=O)c2cc(-c3ccccc3)nc3ccc(C)cc23)cc1OC	none
COc1ccc(N2CCN(C(=O)Nc3ccccc3C)CC2)cc1	none
CCOC(=O)N1CCC(N2CCN(CCC(C)C)C(CCO)C2)CC1 (stereo not given)	RGS4 act -10 | RGS4 activ val 78 | RGS4 act ctr 30
Cc1cc(C(=O)N/N=C/c2cc(Cl)cc([N+](=O)[O-])c2O)n[nH]1	none
Cc1ccc2c(c1)NC(=O)C(CC(=O)Nc1ccc(CN3CCC(C)CC3)cc1)O2 (stereo not given)	RGS4 act -7.7 | RGS4 activ val 92 | RGS4 act ctr 95
O=c1[nH]nc(SCc2nnc(-c3cccc(Cl)c3)o2)n1C1CCCCC1	none
COc1ccc(NC(=O)CN(C)C(=O)c2cc(-c3ccc(OC)cc3)nc3ccccc23)cc1	RGS4 act -8.1 | RGS4 activ val 54 | RGS4 act ctr 84
C/C(=N\NC(=O)c1ccc(CN2CCc3ccccc3C2)cc1)c1ccccc1O	RGS4 act -14, MrgX1 antag -5 | RGS4 activ val 94 | RGS4 act ctr 96
Cc1ccc(C)c(S(=O)(=O)N2CCCC2CNC(=O)C(=O)NCCc2ccccc2)c1 (stereo not given)	RGS4 act -10 | RGS4 activ val 80 | RGS4 act ctr 31
COc1ccc(C(C#N)c2ccc(=O)[nH]n2)cc1 (stereo not given)	none
Cn1ccnc1C1CCCCN1Cc1nc(-c2ccc3c(c2)OCO3)no1 (stereo not given)	RGS4 act -7.8 | RGS4 activ val 86 | RGS4 act ctr 62
CCCCn1cnc2c(c1=O)c1nc3ccccc3nc1n2Cc1ccc2c(c1)OCO2	none
CC1(C)CC(=O)C/C(=N/NC(=O)COc2ccc(Cl)cc2Cl)C1	none
CCOC(=O)c1cc(-c2ccccc2)nc2nc(N(CC)CC)sc12	RGS4 act -9 | RGS4 activ val 88 | RGS4 act ctr 76
CN(C)CCOC(C1CCCCC1)C1CCCCC1	RGS4 act -9.1 | RGS4 activ val 90 | RGS4 act ctr 68
CCc1ccc(OCCNC(=O)c2ccccc2SCc2ccccc2)cc1	RGS4 act -11.3 | RGS4 activ val 94.0 | RGS4 act ctr 79.8
O=C(Nc1ccc(Oc2ccccc2)nc1)C1CCCCN1Cc1ccc(OCCO)cc1 (stereo not given)	none
Cc1cccc(C(=O)NC(=S)NNC(=O)COc2ccc(Cl)cc2)c1	RGS4 act -11.2 (no result: MrgX1 agonist, MrgX1 antag, MrgX1 PAM) | RGS4 activ val 58.5 | RGS4 act ctr 49.8
CCc1ccc(/C=C2\Oc3c(ccc(O)c3CN3CCN(CCO)CC3)C2=O)cc1	none
C=C(C)C(=O)N1CC2(CC(c3cccc(NC(=O)CC)c3)=NO2)C[C@H]1C(N)=O (stereo not given in full)	none
O=C(NCCCn1ccnc1)c1ccccc1Br	none
Cc1ccc(Cl)cc1N1CCN(C(=S)NCCc2ccccc2)CC1	RGS4 act -12 | RGS4 activ val 94 | RGS4 act ctr 67
CC1CCC(NC(=O)C(Cc2ccccc2)n2cccc2)CC1 (stereo not given)	none
CSCC[C@H](NC(=O)Nc1ccc(OC(F)(F)F)cc1)C(=O)O	none
Cc1ccccc1N1CCN(CCCN2C(=O)CC(=C(c3ccccc3)c3ccccc3)C2=O)CC1	RGS4 act -8.4 | RGS4 activ val 90 | RGS4 act ctr 43
O=C(c1ccc2c(=O)n3c(nc2c1)CCCCC3)N1CCN(C(c2ccccc2)c2ccccc2)CC1	RGS4 act -7.7 | RGS4 activ val 93 | RGS4 act ctr 92
CCN(c1ccccc1)S(=O)(=O)c1ccc(OC)c(NC(=O)CCc2nc3ccccc3c(=O)[nH]2)c1	RGS4 act -7.9 | RGS4 activ val 85 | RGS4 act ctr 56
CCCOc1ccc(C(O)(CCC)CCN2CCCCC2)cc1 (stereo not given)	RGS4 act -8.3 | RGS4 activ val 88 | RGS4 act ctr 36
N=c1c2ccccc2nnn1-c1cccc(C(F)(F)F)c1	none
c1ccc(CCNCC2COc3ccccc3O2)cc1 (stereo not given)	none
CN(C)C(C)(C)/C=C/C(O)(c1ccccc1)c1ccccc1	RGS4 act -8.7 | RGS4 activ val 88 | RGS4 act ctr 64
CCN(CC)c1ccc(N=C2C(=O)Nc3ccccc32)cc1	RGS4 act -11 | RGS4 activ val 84 | RGS4 act ctr 39
COc1ccccc1C(=O)Nc1nc(-c2ccc3c(c2)OCCO3)cs1	RGS4 act -8.77 | RGS4 activ val 88.5 | RGS4 act ctr 62.3
Cc1ccc(NC(=O)CN(C)C(=O)c2cc(-c3ccco3)nc3ccccc23)cc1	RGS4 act -8.3 | RGS4 activ val 61 | RGS4 act ctr inactive
Cc1ccc(N2C(=O)C(O)(C(F)(F)F)C3=C2CC(C)(C)CC3=O)cc1C (stereo not given)	none
CCOc1ccc(S(=O)(=O)N(CC(=O)NC2CCCCC2C)Cc2ccco2)cc1 (stereo not given)	RGS4 act -8.22 | RGS4 activ val inactive | RGS4 act ctr inactive

Bioassay records as filed in PubChem.
